Assay results published in ChEMBL document CHEMBL1129565, “Selective inhibitors of monoamine oxidase. 3. Structure-activity relationship of tricyclics bearing imidazoline, oxadiazole, or tetrazole groups” (J Med Chem, 1996).

Legend:
[1] = molecular target: T1, Amine oxidase [flavin-containing] A (Rattus norvegicus, UniProt P21396); test: Inhibitory concentration against rat brain mitochondrial monoamine oxidase A
T1 sequence (P21396 whole entry): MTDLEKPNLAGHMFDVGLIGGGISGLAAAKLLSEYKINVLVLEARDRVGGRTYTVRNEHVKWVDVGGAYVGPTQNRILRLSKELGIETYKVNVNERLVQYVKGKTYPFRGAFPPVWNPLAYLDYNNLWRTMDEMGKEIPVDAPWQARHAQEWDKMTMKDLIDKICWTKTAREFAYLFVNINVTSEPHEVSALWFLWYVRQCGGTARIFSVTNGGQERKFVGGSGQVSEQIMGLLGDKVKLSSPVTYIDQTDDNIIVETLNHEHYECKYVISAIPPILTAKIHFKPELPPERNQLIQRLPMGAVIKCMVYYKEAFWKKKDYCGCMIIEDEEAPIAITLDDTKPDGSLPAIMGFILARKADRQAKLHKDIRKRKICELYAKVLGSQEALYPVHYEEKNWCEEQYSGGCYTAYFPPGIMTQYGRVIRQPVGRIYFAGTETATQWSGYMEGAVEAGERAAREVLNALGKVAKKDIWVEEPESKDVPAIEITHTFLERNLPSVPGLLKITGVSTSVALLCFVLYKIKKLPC
Procedure, shortened: (§1)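 Rat brain mitochondrial MAO extract preincubated with inhibitor 15 min at 37 °C in 50 mM potassium phosphate pH 7.4. [3H]serotonin added at 0.2 μM final, then 20 min incubation. Pargyline 2 mM blanks. Stopped with HCl, products extracted into ethyl acetate/toluene and counted radiometrically. Triplicates; IC50 from mean % inhibition vs log concentration.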

[2] = molecular target: T1, Amine oxidase [flavin-containing] A; test: Inhibition of the enzyme Monoamine oxidase A which was not completely reverserved after 24 hr of dialysis after po administration to rat (brain); type: organism-based; settings: in vivo
[3] = molecular target: T2, Amine oxidase [flavin-containing] B (Rattus norvegicus, UniProt P19643); test: Inhibitory activity against rat brain mitochondrial Monoamine oxidase B at 1 uM
T2 sequence (P19643 whole entry): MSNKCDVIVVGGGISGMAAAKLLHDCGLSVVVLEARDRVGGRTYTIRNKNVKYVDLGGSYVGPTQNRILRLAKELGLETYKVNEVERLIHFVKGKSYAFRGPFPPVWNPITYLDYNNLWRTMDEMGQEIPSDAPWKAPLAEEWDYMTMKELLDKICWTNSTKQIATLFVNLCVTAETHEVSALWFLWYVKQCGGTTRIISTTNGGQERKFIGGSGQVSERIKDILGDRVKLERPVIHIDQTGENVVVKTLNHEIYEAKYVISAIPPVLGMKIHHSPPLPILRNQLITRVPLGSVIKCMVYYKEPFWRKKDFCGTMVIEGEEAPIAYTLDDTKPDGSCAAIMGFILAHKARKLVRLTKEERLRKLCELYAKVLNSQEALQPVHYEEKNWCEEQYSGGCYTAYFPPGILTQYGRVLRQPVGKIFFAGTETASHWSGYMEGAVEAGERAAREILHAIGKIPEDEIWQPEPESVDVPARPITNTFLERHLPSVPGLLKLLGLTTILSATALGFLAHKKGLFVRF
Procedure, shortened: as §1, with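 “[14C]phenethylamine” for “[3H]serotonin”, “10” for “0.2”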

[4] = molecular target: T1, Amine oxidase [flavin-containing] A; test: Inhibitory concentration against rat brain mitochondrial Monoamine oxidase A at 1 uM; procedure, shortened: as §1
[5] = molecular target: T1, Amine oxidase [flavin-containing] A; test: Inhibitory concentration against rat brain mitochondrial Monoamine oxidase A at <1 uM; procedure, shortened: as §1
[6] = molecular target: T2, Amine oxidase [flavin-containing] B; test: Inhibitory activity against rat brain mitochondrial Monoamine oxidase B at < 1 uM
Procedure, shortened: as §1, with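 “[14C]phenethylamine” for “[3H]serotonin”, “10” for “0.2”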

[7] = molecular target: T1, Amine oxidase [flavin-containing] A; test: Inhibition of the enzyme Monoamine oxidase A which was not completely reverserved after 24 hr of dialysis
Procedure, shortened: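 Reversibility: MAO extract preincubated with or without inhibitor 15 min at 37 °C, in duplicate, then dialysed 24 h at 4 °C with shaking against 0.1 M potassium phosphate pH 7.4, 5% sucrose, 1 mM dithiothreitol, buffer changed ca. 3 and 19 h. Undialysed portions held at 4 °C; both assayed together for MAO activity.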

[8] = molecular target: T2, Amine oxidase [flavin-containing] B; test: Inhibitory activity against rat brain mitochondrial Monoamine oxidase B
Procedure, shortened: as §1, with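 “[14C]phenethylamine” for “[3H]serotonin”, “10” for “0.2”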

[9] = molecular target: T1, Amine oxidase [flavin-containing] A; test: Inhibitory concentration against rat brain mitochondrial Monoamine oxidase A at 0.1 uM; procedure, shortened: as §1
[10] = molecular target: T2, Amine oxidase [flavin-containing] B; test: Inhibitory activity against rat brain mitochondrial Monoamine oxidase B at 0.1 uM
Procedure, shortened: as §1, with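 “[14C]phenethylamine” for “[3H]serotonin”, “10” for “0.2”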

[11] = molecular target: T2, Amine oxidase [flavin-containing] B; test: Inhibitory activity against rat brain mitochondrial Monoamine oxidase B at 0.3 uM
Procedure, shortened: as §1, with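 “[14C]phenethylamine” for “[3H]serotonin”, “10” for “0.2”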

[12] = molecular target: T1, Amine oxidase [flavin-containing] A; test: Ex vivo value for inhibition of MAO A of rats sacrificed 2 hr after po administration; type: organism-based
Procedure, shortened: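 Rats dosed orally, killed 2 h later; brain MAO A inhibition then measured ex vivo.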

[13] = molecular target: T1, Amine oxidase [flavin-containing] A; test: Inhibition of the enzyme MAO A which was not completely reverserved after 24 hr of dialysis after po administration to rat (brain); type: organism-based; settings: in vivo
[14] = molecular target: T2, Amine oxidase [flavin-containing] B; test: Inhibitory activity against rat brain mitochondrial Monoamine oxidase B at 10 uM
Procedure, shortened: as §1, with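 “[14C]phenethylamine” for “[3H]serotonin”, “10” for “0.2”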

[15] = molecular target: T1, Amine oxidase [flavin-containing] A; test: Inhibitory concentration against rat brain mitochondrial Monoamine oxidase A at 10 uM; procedure, shortened: as §1
[16] = molecular target: T2, Amine oxidase [flavin-containing] B; test: Inhibitory activity against rat brain mitochondrial Monoamine oxidase B;NS=not significant at 0.1 uM
Procedure, shortened: as §1, with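 “[14C]phenethylamine” for “[3H]serotonin”, “10” for “0.2”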

SMILES | IC50 [1] | inhibition at 1 µM [3] | inhibition at 1 µM [4] | other results
NCCNc1ccc2c(c1)C(=O)c1ccc(C3=NCCN3)cc1S2(=O)=O | 300 nM | 11% |  | Reversible [2]: 20%
O=C1c2ccc(C3=NCCN3)cc2S(=O)(=O)c2cc(C(F)(F)F)ccc21 |  | 10% | 12% | 
O=c1c2ccccc2sc2c(C3=NCCN3)cccc12 |  | 10% | 7% | 
O=S1(=O)c2ccccc2C(O)c2ccc(C3=NCCN3)cc21 (stereo not given) |  | 10% | 20% | 
O=S1(=O)c2ccccc2-c2cc(C3=NCCN3)ccc21 |  | 16% | 41% | 
CC(=O)N1CCN=C1c1ccc2c(c1)S(=O)(=O)c1ccc(F)cc1C2=O |  |  |  | Inhibition [5]: 4%; Inhibition [6]: -11%
Cc1ccc(C)c2c1[nH]c1ccc(C3=NCCN3)cc12 |  | 10% | 62% | 
O=c1c2ccccc2sc2cc(C3=NCCN3)ccc12 | 1000 nM | 14% |  | 
O=C1c2ccccc2S(=O)(=O)c2cc(C3=NCCCN3)ccc21 |  | 5% | 37% | 
CCCOc1ccc2sc3cc(-c4nnc(C)o4)ccc3c(=O)c2c1 | 60 nM |  |  | Reversible [7]: 10%; IC50 [8]: 1000 nM
c1ccc2c(c1)Oc1ccc(C3=NCCN3)cc1S2 | 100 nM |  |  | Reversible [7]: 46%; IC50 [8]: 10000 nM
CCn1nnc(-c2ccc3c(c2)S(=O)(=O)c2ccccc2C3=O)n1 |  | 45% | 36% | 
c1cc2c3c([nH]c2cc1C1=NCCN1)CCCC3 |  | 9% | 20% | 
CCNc1ccc2c(c1)C(=O)c1ccc(C3=NCCN3)cc1S2(=O)=O | 10 nM | 0% |  | Reversible [2]: 0%
Cc1ccc2c(c1)S(=O)(=O)c1cc(C3=NCCN3)ccc1C2=O |  | 5% | 53% | 
O=c1c2ccc(-c3nnn(CCO)n3)cc2oc2ccc(OCCO)cc12 |  |  |  | Inhibition [5]: 29%; Inhibition [6]: 18%
Cn1nnnc1-c1ccc2c(c1)S(=O)(=O)c1ccccc1C2=O |  |  |  | inhibition at 0.1 µM [9]: 53%; inhibition at 0.1 µM [10]: 1%
CC(C)c1ccc2sc3cc(-c4nn[nH]n4)ccc3c(=O)c2c1 |  | 5% | 24% | 
Cn1nnc(-c2ccc3c(=O)c4cc(OCCO)ccc4oc3c2)n1 |  |  | 64% | Inhibition [6]: 21%
CCCc1ccc2c(c1)C(=O)c1ccc(C3=NCCN3)cc1S2(=O)=O | 40 nM |  |  | Reversible [7]: 2%; inhibition at 0.3 µM [11]: 0%
COc1ccc2c(c1)C(=O)c1ccc(C3=NCCN3)cc1S2(=O)=O | 10 nM | 33% |  | Reversible [7]: 5%
[O-][S+]1c2ccccc2Sc2ccc(C3=NCCN3)cc21 (stereo not given) |  | 14% | 14% | 
CN1CCN=C1c1ccc2c(c1)S(=O)(=O)c1ccccc1C2=O |  | 18% | 27% | Inhibition ([3]; 1 µM): 11%
COc1ccc2c(c1)C(=O)c1ccc(-c3nnn(C)n3)cc1S2(=O)=O | 2 nM |  |  | Reversible [7]: 29%; IC50 [8]: 60 nM
O=S1(=O)c2ccccc2-c2cc(-c3nn[nH]n3)ccc21 |  | 0% | 9% | 
CCc1ccc2c(c1)C(=O)c1ccc(C3=NCCN3)cc1S2(=O)=O | 10 nM |  |  | Ki [12]: 4 nM; Reversible [13]: 11%; inhibition at 10 µM [14]: 27%
c1cc2c(cc1C1=NCCN1)Sc1cc(C3=NCCN3)ccc1O2 | 1000 nM |  |  | IC50 [8]: 10000 nM

SMILES | IC50 [1] | inhibition at 1 µM [3] | inhibition at 1 µM [4] | other results
O=S1(=O)c2ccccc2Nc2cc(C3=NCCN3)ccc21 |  | 12% | 23% | 
CNc1ccc2c(c1)C(=O)c1ccc(C3=NCCN3)cc1S2(=O)=O | 23 nM |  |  | Reversible [7]: 8%
CCOc1ccc2c(c1)C(=O)c1ccc(C3=NCCN3)cc1S2(=O)=O | 7 nM | 12% |  | Reversible [7]: 4%
CCOc1ccc2oc3cc(-c4nnn(CC)n4)ccc3c(=O)c2c1 |  |  |  | Inhibition [5]: 6%; Inhibition [6]: 32%
CC1CN=C(c2ccc3c(c2)S(=O)(=O)c2ccccc2C3=O)N1 (stereo not given) |  |  |  | inhibition at 10 µM [15]: 36%; inhibition at 10 µM [14]: 49%
O=C1c2cc(N3CCOCC3)ccc2S(=O)(=O)c2cc(C3=NCCN3)ccc21 | 10 nM | 4% |  | 
COc1ccc2c(c1)C(=O)c1ccc(-c3nnc(C)o3)cc1S2(=O)=O | 1 nM |  |  | Reversible [7]: 14%; IC50 [8]: 100 nM
O=C1c2cc(C3=NCCN3)ccc2S(=O)(=O)c2cc(C3=NCCN3)ccc21 |  | 3% | 46% | 
Cn1nnc(-c2ccc3c(c2)S(=O)(=O)c2ccccc2C3=O)n1 | 10 nM | 10% |  | Reversible [7]: 100%
Cc1nc(-c2ccc3c(c2)Sc2ccccc2O3)no1 | 200 nM | 14% |  | 
CCCOc1ccc2c(c1)C(=O)c1ccc(C3=NCCN3C(C)=O)cc1S2(=O)=O |  |  |  | inhibition at 0.1 µM [9]: 16%; inhibition at 0.1 µM [10]: 20%
COc1nnc(-c2ccc3c(c2)S(=O)(=O)c2ccccc2C3=O)o1 | 80 nM | 14% |  | 
Cc1ccc2c(c1)C(=O)c1ccc(C3=NCCN3)cc1S2(=O)=O | 20 nM |  |  | Reversible [7]: 26%; inhibition at 10 µM [14]: 0%
CCN(C)c1ccc2c(c1)C(=O)c1ccc(C3=NCCN3)cc1S2(=O)=O | 40 nM |  |  | Reversible [2]: 20%; IC50 [16]: Not Active
c1ccc(Cn2c3ccccc3c3cc(C4=NCCN4)ccc32)cc1 |  |  |  | inhibition at 10 µM [15]: 20%; inhibition at 10 µM [14]: 61%
O=S1(=O)c2ccccc2Oc2ccc(C3=NCCN3)cc21 | 40 nM |  |  | Reversible [7]: 16%; Inhibition [6]: 59%
CCn1nnc(-c2ccc3c(=O)c4cc(O)ccc4oc3c2)n1 | 2000 nM |  |  | IC50 [8]: 100 nM
C=CCNc1ccc2c(c1)C(=O)c1ccc(C3=NCCN3)cc1S2(=O)=O | 9 nM | 12% |  | Reversible [7]: 5%
c1ccc2c(c1)Cc1cc(C3=NCCN3)ccc1-2 |  | 11% | 59% | 
Cc1nc(-c2ccc3c(c2)S(=O)(=O)c2ccccc2O3)no1 |  | 17% | 98% | 
O=C1c2cc(F)ccc2S(=O)(=O)c2cc(C3=NCCN3)ccc21 | 200 nM | 12% |  | Reversible [7]: 62%
CC(C)c1ccc2c(c1)C(=O)c1ccc(-c3nnn(C)n3)cc1S2(=O)=O | 5 nM |  |  | Reversible [7]: 0%; inhibition at 0.1 µM [10]: -30%
CC(C)c1ccc2c(c1)C(=O)c1ccc(C3=NCCN3)cc1S2(=O)=O | 50 nM |  |  | Reversible [7]: 40%; inhibition at 0.1 µM [10]: 0%
O=C1c2ccccc2S(=O)(=O)c2cc(C3=NCCN3)ccc21 | 300 nM |  |  | Ki [12]: 80 nM; Reversible [13]: 100%; inhibition at 0.3 µM [11]: 3%
O=C1c2ccccc2S(=O)(=O)c2c1cccc2C1=NCCN1 |  | -6% | -5% | 
CCc1nnc(-c2ccc3c(c2)S(=O)(=O)c2ccccc2C3=O)o1 | 500 nM | 23% |  | 
O=C1c2ccccc2S(=O)(=O)c2cc(-c3nn[nH]n3)ccc21 [DOXANTRAZOLE] |  |  |  | inhibition at 10 µM [15]: 9%; inhibition at 10 µM [14]: 1%
